Consider 33 molecules from ChEMBL document CHEMBL4706578, “New one-pot synthesis of anti-tuberculosis compounds inspired on isoniazid” (Eur J Med Chem, 2020).

The subject of data set [1] is Mycobacterium tuberculosis. In words: Antimycobacterial activity against Mycobacterium tuberculosis InhA-OE strain assessed as inhibition of microbial growth at 20 uM incubated for 5 days by serial microdilution based colorimetric assay. In kind it is functional. Conditions: 120 h, time 5 day.
For data set [2], the system named is Mycobacterium tuberculosis. The data set is described as follows: Antitubercular activity against Mycobacterium tuberculosis H37Rv assessed as inhibition of microbial growth incubated by measuring turbidity for 5 days by serial microdilution based colorimetric assay. In kind it is functional. As to conditions: 120 h, dose 20 µM, time 5 day. The gist of the method:
(§1)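 Strains grown in Middlebrook 7H9 with ADS (BSA, dextrose, NaCl) and 1% glycerol. Compounds from 40 mM DMSO stocks were two-fold serially diluted in plate broth. Inoculum was a 1/25 dilution of a mid-log culture at McFarland 1.0, about 10⁶ CFU/well. Plates sealed and held 5 days at 37 °C. MIC is the lowest concentration with no visible turbidity. Rifampicin was the control drug.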
In general terms: In broth dilution the organism is exposed to a series of concentrations in liquid medium.

Data set [3] can be described thus: Cytotoxicity against African green monkey Vero E6 cells assessed as reduction in cell viability incubated for 48 hrs by neutral red assay. The format is cell-based. Conditions: Chlorocebus aethiops. The gist of the method:
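Vero kidney […] were seeded at 25,000 cells/well and allowed 24 h before compound was added, then incubated 48 h. Viable cells were read by neutral red uptake. IC50 was taken from log plots of growth inhibition versus concentration. Doxorubicin was the positive control and DMSO the vehicle control.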

Data set [4] in a line: Selectivity index, ratio of CC50 for african green monkey Vero cells to MIC for Mycobacterium tuberculosis H37Rv. Conditions: read-out: Selectivity Index. The format is toxicity.
Data set [5] relates to Mycobacterium tuberculosis. In words: Antitubercular activity against Mycobacterium tuberculosis H37Rv. The format is functional. The gist of the method: as §1
Data set [6] concerns Mycobacterium tuberculosis. In words: Antitubercular activity against Mycobacterium tuberculosis H37Rv under aerobic condition. The format is functional.
Data set [7] concerns Mycobacterium tuberculosis. In words: Antitubercular activity against Mycobacterium tuberculosis H37Rv under anerobic condition. In kind it is functional.

pIC50: −log10 of the molar value. Converted amounts (≈) assume the structure as drawn. Where only a bound is given, the exact number is not on record here.

Take `COC(=O)/C=C/N(/N=C/C=C(C)C)S(=O)(=O)c1ccc(C)cc1`: the MIC (in general, the least concentration at which growth counts as inhibited) came to 10 µM in data set [1] and 5 µM in data set [2].
Take `COC(=O)/C=C/N(/N=C/c1ccccc1OC)S(=O)(=O)c1ccc(C)cc1`: the figures for the MIC in data set [1] and in data set [2] were 5 µM and 1.25 µM, respectively. Moreover, in data set [3], the pIC50 (as a rule, −log10 of the IC50, conventionally taken in molar units) is less than 4.91. Besides, in data set [4], the selectivity ratio turned out to be 9.76.
In the case of `COC(=O)/C=C\N(/N=C/C1=CC2CC(C1)C2(C)C)S(=O)(=O)c1ccc(C)cc1` (stereo not drawn), the MIC in data set [2] was more than 20 µM.
Still for that read-out and setting: then `C/C=C/C=C/C=N/N(/C=C\C(=O)OC)S(=O)(=O)c1ccc(C)cc1`, with 20 µM.
On to `Cc1cc(C)nc(NNC(=O)c2ccccn2)n1`, for which, in data set [5], the MIC was 6.08 µg/mL (≈ 25 µM). In addition, the IC90 (commonly the concentration at which the effect reaches the 90% level) is 1.51 µg/mL (≈ 6.21 µM) in data set [6] and 2.02 µg/mL (≈ 8.3 µM) in data set [7].
As for `COC(=O)/C=C/N(/N=C/c1ccc([N+](=O)[O-])cc1)S(=O)(=O)c1ccc(C)cc1`, the MIC in data set [2] is more than 20 µM.
Same read-out and setting: under `COC(=O)/C=C\N(/N=C/C1=CCCCC1)S(=O)(=O)c1ccc(C)cc1` stands more than 20 µM.
For the molecule `COC(=O)/C=C/N(/N=C/c1ccc(OC)c(OC)c1)S(=O)(=O)c1ccc(C)cc1`, the MIC in data set [2] was more than 20 µM.
Regarding `COC(=O)/C=C/N(/N=C/c1ccc(-c2ccccc2)cc1)S(=O)(=O)c1ccc(C)cc1`, the minimum inhibitory concentration (MIC) in data set [2] is more than 20 µM.
Still for that read-out and setting: under `COC(=O)/C=C/N(/N=C/C1=CCCCC1)S(=O)(=O)c1ccc(C)cc1` stands 10 µM.
As for `COC(=O)/C=C/N(/N=C/c1ccccc1)S(=O)(=O)c1ccc(C)cc1`, the MIC is 2.5 µM in data set [1] and 1.25 µM in data set [2]. Besides, the pIC50 in data set [3] was less than 4.88. The selectivity ratio in data set [4] was 10.6.
`COC(=O)/C=C/N(/N=C/c1ccccc1C(F)(F)F)S(=O)(=O)c1ccc(C)cc1`: the MIC in data set [2] was determined as 20 µM.
With `C/C=C/C=C/C=N/N(/C=C/C(=O)OC)S(=O)(=O)c1ccc(C)cc1`, the MIC in data set [1] is 10 µM; in data set [2], 5 µM.
On to `COC(=O)/C=C/N(/N=C/c1ccc[nH]1)S(=O)(=O)c1ccc(C)cc1`, for which the MIC in data set [2] was more than 20 µM.
On the same count and under the same terms, then `COC(=O)/C=C\N(/N=C/c1ccc([N+](=O)[O-])cc1)S(=O)(=O)c1ccc(C)cc1`, with more than 20 µM; and `COC(=O)/C=C/N(/N=C/C=C/c1ccc(OC)cc1)S(=O)(=O)c1ccc(C)cc1`, with 10 µM; and `COC(=O)/C=C\N(/N=C/c1ccccc1)S(=O)(=O)c1ccc(C)cc1`, with 20 µM.
Still for that read-out and setting: under `COC(=O)/C=C\N(/N=C/c1ccc(OC)c(OC)c1)S(=O)(=O)c1ccc(C)cc1` stands more than 20 µM.
In data set [5], `O=C(N/N=C\c1ccco1)c1cc(C23CC4CC(CC(C4)C2)C3)c2ccccc2n1` gave an MIC of 3.12 µg/mL (≈ 7.81 µM).
In the case of `COC(=O)/C=C/N(/N=C/c1ccc2ccccc2c1)S(=O)(=O)c1ccc(C)cc1`, the figures for the MIC in data set [1] and in data set [2] were 2.5 µM and 1.25 µM, respectively. Further, the pIC50 in data set [3] was less than 4.94. Besides, the selectivity ratio in data set [4] was determined as 9.28.
For the molecule `COC(=O)/C=C\N(/N=C/C=C/c1ccc(OC)cc1)S(=O)(=O)c1ccc(C)cc1`, the MIC in data set [2] is more than 20 µM.
Still for that read-out and setting: then `COC(=O)/C=C\N(/N=C/c1ccc2ccccc2c1)S(=O)(=O)c1ccc(C)cc1`, with 20 µM.
The same measure, in the same setting: under `COC(=O)/C=C\N(/N=C/c1ccc[nH]1)S(=O)(=O)c1ccc(C)cc1` stands more than 20 µM; under `COC(=O)/C=C/N(/N=C/C1=CC2CC(C1)C2(C)C)S(=O)(=O)c1ccc(C)cc1` (stereo not drawn), more than 20 µM; under `COC(=O)/C=C\N(/N=C/c1ccc(-c2ccccc2)cc1)S(=O)(=O)c1ccc(C)cc1`, more than 20 µM.
On the same count and under the same terms, then `COC(=O)/C=C\N(/N=C/c1ccccc1C(F)(F)F)S(=O)(=O)c1ccc(C)cc1`, with more than 20 µM.
Consider `COC(=O)/C=C\N(/N=C/c1ccc(Br)cc1)S(=O)(=O)c1ccc(C)cc1`, for which the MIC in data set [2] was more than 20 µM.
For `COC(=O)/C=C/N(/N=C/c1ccc(Br)cc1)S(=O)(=O)c1ccc(C)cc1`, in data set [2], the MIC was more than 20 µM.
As to `COC(=O)/C=C\N(/N=C/c1ccco1)S(=O)(=O)c1ccc(C)cc1`, the MIC in data set [2] turned out to be 20 µM.
Consider `COC(=O)/C=C/N(/N=C/c1ccco1)S(=O)(=O)c1ccc(C)cc1`, for which the results for the MIC in data set [1] and in data set [2] were 10 µM and 5 µM, respectively.
As to `COC(=O)/C=C\N(/N=C/c1ccccc1OC)S(=O)(=O)c1ccc(C)cc1`, the MIC in data set [2] is more than 20 µM.
On to `NNC(=O)c1ccncc1` [ISONIAZID], for which the MIC in data set [1] was more than 7.3 µM; in data set [2], 0.36 µM.
Regarding `CO[C@H]1/C=C/O[C@@]2(C)Oc3c(C)c(O)c4c(O)c(c(/C=N/N5CCN(C)CC5)c(O)c4c3C2=O)NC(=O)/C(C)=C\C=C\[C@H](C)[C@H](O)[C@@H](C)[C@@H](O)[C@@H](C)[C@H](OC(C)=O)[C@@H]1C` [RIFAMPIN], in data set [2], the MIC was 0.3 µM.
